Data taken from ChEMBL document CHEMBL2429786, “New serotonin 5-HT1A receptor agonists endowed with antinociceptive activity in vivo” (J Med Chem, 2013).
Calls of active or inactive are those of the source. The calls are words filed in the database; no cut-off is given here.

Legend:
[1] = species on record: Homo sapiens; test: Displacement of [3H]DADLE from delta2 opioid receptor (unknown origin) at 1 uM after 120 mins
[2] = target: T1, Muscarinic acetylcholine receptor M2 (Homo sapiens) (UniProt P08172); test: Displacement of [3H]AF-DX 384 from muscarinic M2 receptor (unknown origin) at 1 uM after 60 mins
T1 sequence (whole entry): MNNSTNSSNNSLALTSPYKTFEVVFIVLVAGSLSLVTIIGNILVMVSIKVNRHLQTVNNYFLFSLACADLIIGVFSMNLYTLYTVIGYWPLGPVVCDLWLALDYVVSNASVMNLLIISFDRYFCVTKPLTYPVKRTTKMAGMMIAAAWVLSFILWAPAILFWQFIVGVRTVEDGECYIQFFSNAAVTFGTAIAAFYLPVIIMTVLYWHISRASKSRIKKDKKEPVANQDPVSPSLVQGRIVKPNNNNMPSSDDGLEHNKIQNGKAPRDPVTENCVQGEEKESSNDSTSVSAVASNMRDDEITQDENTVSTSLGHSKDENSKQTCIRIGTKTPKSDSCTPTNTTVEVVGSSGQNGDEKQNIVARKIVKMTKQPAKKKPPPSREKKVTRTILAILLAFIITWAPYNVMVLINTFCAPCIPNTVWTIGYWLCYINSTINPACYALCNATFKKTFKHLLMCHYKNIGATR

[3] = target: Adrenergic receptor alpha-2 (Homo sapiens) (UniProt P08913+P18825+P18089); test: Displacement of [3H]RX 821002 from alpha2-adrenergic receptor (unknown origin) at 1 uM after 60 mins
[4] = system: Mus musculus; test: Toxicity in CD-1 mouse at 3 mg/kg, ip and 30 mg/kg, po; format: organism-based; details: in vivo
[5] = system: Mus musculus; test: Antinociceptive activity in CD-1 mouse assessed as reduction of formalin-induced paw licking activity at 3 mg/kg, ip administered 15 mins prior to formalin-challenge measured after 5 mins in presence of 5-HT1A receptor antagonist WAY-100635; format: functional, organism-based; set-up: dose 3 mg/kg
[6] = Intrinsic clearance in Sprague-Dawley rat liver microsomes at 1 to 5 uM by HPLC-MS analysis; format: ADME, Microsome; details: read-out: CLH
Summary of the method: (§1)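 Incubation mixtures pre-equilibrated at 37 °C with NADPH and MgCl2, then rat or human liver microsomes added to start the reaction. Aliquots were withdrawn and quenched at several time points, and percent parent remaining was measured by HPLC-MS and plotted against time. t1/2 was taken from the slope of peak area over time and used to calculate CLint.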

[7] = Half life in Sprague-Dawley rat liver microsomes at 1 to 5 uM by HPLC-MS analysis; format: ADME, Microsome; summary of the method: as §1
[8] = target: T2, 5-hydroxytryptamine receptor 1A (Rattus norvegicus, UniProt P19327); test: Displacement of [3H]-8-OH-DPAT from 5-HT1A receptor in Sprague-Dawley rat cerebral cortex after 15 mins; format: tissue-based
T2 sequence (P19327 whole entry): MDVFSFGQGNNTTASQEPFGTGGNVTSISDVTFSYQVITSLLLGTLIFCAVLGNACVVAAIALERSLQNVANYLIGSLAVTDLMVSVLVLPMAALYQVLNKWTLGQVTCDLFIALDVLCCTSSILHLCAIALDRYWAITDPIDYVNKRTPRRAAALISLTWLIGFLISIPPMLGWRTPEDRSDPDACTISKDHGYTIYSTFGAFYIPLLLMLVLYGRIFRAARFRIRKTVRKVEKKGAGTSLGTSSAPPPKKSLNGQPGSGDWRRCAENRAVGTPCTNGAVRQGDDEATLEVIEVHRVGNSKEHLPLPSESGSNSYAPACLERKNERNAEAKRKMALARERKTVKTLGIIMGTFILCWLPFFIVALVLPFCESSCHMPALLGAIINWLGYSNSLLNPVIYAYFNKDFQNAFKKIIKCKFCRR

[9] = target: 5-hydroxytryptamine receptor 7 (Rattus norvegicus, UniProt P32305); test: Displacement of [3H]-5-CT from 5-HT7 receptor in Sprague-Dawley rat hypothalamus after 120 mins
Sequence of 5-hydroxytryptamine receptor 7 (P32305 whole entry): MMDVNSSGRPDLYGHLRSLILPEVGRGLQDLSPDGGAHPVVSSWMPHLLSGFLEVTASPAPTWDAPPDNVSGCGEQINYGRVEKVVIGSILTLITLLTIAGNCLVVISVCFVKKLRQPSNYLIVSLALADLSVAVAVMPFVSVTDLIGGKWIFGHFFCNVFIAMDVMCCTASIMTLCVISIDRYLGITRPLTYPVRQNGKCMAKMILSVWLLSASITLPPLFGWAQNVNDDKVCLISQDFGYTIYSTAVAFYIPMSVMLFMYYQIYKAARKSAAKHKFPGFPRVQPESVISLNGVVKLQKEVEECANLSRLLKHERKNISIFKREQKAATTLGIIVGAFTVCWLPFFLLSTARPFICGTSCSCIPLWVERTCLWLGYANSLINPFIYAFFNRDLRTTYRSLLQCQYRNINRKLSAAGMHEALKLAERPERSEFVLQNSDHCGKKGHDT

With `CCOc1ccccc1OCCNCCCCN1C(=O)C2CCCN2C1=O.Cl` (centres undefined) the inhibition [1] was “inactive”, the inhibition [2] was “inactive” and the inhibition [3] was “inactive”. The Activity [4] was “Non-toxic”, the Activity [5] was “inactive” and the CLint scaled at up to 5 µM [6] was 107 mL/min/kg. The half-life at up to 5 µM [7] was 13.1 min, the Ki [8] was 2.3 nM and the Ki [9] was 16.9 nM.
